Measured values from PMC12217772 (Nature Communications, 2025).
“And” between values parts separate entries of the source, which are not always exact repeats. Identical values can stand only once.

Assays:
CP-AMPARs = CP-AMPARs (Rattus norvegicus, UniProt P19491); assay: Whole-cell recordings, other NMDAR channel blockers on CP-AMPARs; type: cell-based; settings: for Inhibitory effect on CP-AMPARs at hundreds of micromolar concentrations: hundreds of micromolar (10 and 100 µM shown in Fig. S1), 10 mM glutamate
GluA2(Q)/γ2 = GluA2(Q)/γ2 (UniProt P19491+Q9Y698, E306D/I257V/N307S/S313A); assay: Whole-cell patch-clamp, glutamate-induced currents, GluA2; type: cell-based, rat; settings: 10 mM glutamate
Method in brief: (§1)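 HEK-293T cells were transfected with GluA2(Q), GluA2(Q)/γ2 or GluA2(Q)/γ8 plus GFP, replated in NBQX medium, and recorded 24–48 h later. Whole-cell clamp at −60 mV, room temperature; CsF/CsCl/EGTA internal and NaCl/KCl/CaCl2/HEPES external, both pH 7.4. […] IC50 came from a Hill fit of steady-state inhibition; ≥3 recordings from ≥3 days.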

[1] = molecular target: GluA2(Q) in the presence of CTZ (Rattus norvegicus, UniProt P19491); assay: Whole-cell patch-clamp, GluA2; type: cell-based; settings: 500 µM memantine, 100 μM CTZ, 10 mM glutamate
GluA2(Q) = GluA2(Q) (Rattus norvegicus, UniProt P19491); assay: Whole-cell patch-clamp, glutamate-induced currents, GluA2; type: cell-based; settings: 500 µM memantine, 10 mM glutamate, no auxiliary subunit, no CTZ
Method in brief: as §1

GluA1/γ2 = GluA1/γ2 (Homo sapiens, UniProt P42261); assay: Whole-cell patch-clamp, glutamate-induced currents, GluA1/γ2; type: cell-based
Method in brief: (§2)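 HEK-293T cells at 40–50% confluency were lipofectamine-transfected with GluA1, or GluA1 plus GluA2(R), co-transfected with γ2 or γ8 and GFP. Cells were replated after 4–6 h in NBQX-containing medium and recorded 24–48 h post-transfection. […] IC50 came from a Hill fit of steady-state current inhibition versus concentration; ≥3 recordings over ≥3 days.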

GluA1-GluA2(R)/γ2 = GluA1-GluA2(R)/γ2 (UniProt P19491+P42261, Q607R); assay: Whole-cell patch-clamp, co-expression of GluA1 and GluA2; type: cell-based
Method in brief: as §2

GluA2(R)/γ2 = GluA2(R)/γ2 (Rattus norvegicus, UniProt P19491, Q607R); assay: Whole-cell patch-clamp, glutamate-induced currents, CI-AMPAR GluA2; type: cell-based; settings: 10 mM glutamate
GluA1/γ8 = GluA1/γ8 (Homo sapiens, UniProt P42261); assay: Whole-cell patch-clamp, glutamate-induced currents, GluA1/γ8; type: cell-based
Method in brief: as §2

GluA2(Q)/γ8 = GluA2(Q)/γ8 (UniProt P19491+Q8WXS5); assay: Whole-cell patch-clamp, glutamate-induced currents, GluA2; type: cell-based, rat; settings: 500 µM memantine, 10 mM glutamate
Method in brief: as §1

[2] = molecular target: GluA2(Q) subunit of GluA2-γ2EM (rat) (UniProt P19491); assay: cryo-EM structure

GluA1/γ8, sequence (P42261 19-906, species assumed): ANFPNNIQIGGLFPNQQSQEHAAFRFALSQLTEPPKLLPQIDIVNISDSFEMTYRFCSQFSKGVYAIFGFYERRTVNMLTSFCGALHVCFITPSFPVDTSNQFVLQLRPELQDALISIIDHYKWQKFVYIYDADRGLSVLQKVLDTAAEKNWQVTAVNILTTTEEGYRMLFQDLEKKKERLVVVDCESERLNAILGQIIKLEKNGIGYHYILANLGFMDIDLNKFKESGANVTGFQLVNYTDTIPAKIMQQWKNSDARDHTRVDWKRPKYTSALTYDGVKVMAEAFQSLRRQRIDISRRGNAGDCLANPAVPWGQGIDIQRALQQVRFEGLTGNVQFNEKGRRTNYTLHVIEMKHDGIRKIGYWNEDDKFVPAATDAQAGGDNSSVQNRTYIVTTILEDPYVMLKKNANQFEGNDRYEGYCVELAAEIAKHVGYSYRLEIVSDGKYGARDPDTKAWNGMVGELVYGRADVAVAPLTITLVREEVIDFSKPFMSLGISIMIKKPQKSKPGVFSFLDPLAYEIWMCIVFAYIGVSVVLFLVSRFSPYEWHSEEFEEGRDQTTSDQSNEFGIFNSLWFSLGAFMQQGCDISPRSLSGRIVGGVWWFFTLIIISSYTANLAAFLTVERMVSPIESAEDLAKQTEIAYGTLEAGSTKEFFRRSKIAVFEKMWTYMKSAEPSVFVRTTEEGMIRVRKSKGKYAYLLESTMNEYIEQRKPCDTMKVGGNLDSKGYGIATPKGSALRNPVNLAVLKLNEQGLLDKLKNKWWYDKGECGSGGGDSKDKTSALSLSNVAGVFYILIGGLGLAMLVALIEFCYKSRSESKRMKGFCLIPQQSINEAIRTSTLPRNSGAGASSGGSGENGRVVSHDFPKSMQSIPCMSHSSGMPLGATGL
GluA1/γ8, sequence (Q8WXS5 whole entry partner, species assumed): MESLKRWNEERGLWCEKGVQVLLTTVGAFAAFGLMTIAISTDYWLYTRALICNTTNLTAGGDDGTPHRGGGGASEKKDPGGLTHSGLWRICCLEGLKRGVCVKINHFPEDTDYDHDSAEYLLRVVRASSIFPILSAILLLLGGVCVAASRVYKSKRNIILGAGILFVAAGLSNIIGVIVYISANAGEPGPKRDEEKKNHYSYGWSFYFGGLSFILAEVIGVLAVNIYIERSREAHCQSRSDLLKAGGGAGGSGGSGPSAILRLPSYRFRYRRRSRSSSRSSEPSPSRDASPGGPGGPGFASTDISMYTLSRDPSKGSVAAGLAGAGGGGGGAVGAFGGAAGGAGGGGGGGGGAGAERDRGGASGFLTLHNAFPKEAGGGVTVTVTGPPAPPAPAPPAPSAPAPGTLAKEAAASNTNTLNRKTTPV
GluA1/γ2, sequence (P42261 19-906, species assumed): as the sequence (P42261 19-906, species assumed) above
GluA1/γ2, sequence (Q9Y698 whole entry partner, species assumed): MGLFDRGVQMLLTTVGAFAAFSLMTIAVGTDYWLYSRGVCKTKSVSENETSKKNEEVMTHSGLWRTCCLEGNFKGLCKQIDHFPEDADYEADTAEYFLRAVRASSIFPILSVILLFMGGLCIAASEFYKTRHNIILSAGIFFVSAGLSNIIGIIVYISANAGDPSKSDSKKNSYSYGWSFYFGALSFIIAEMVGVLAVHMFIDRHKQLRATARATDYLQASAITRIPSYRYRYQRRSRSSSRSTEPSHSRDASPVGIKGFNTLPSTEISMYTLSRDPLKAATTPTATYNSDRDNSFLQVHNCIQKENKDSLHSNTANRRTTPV

C[C@]12N[C@H](Cc3ccccc31)c1ccccc12 [MK801]
Inhibition of CP-AMPARs in the concentration range where they inhibit NMDARs (CP-AMPARs): do not show significant inhibition
Inhibitory effect on CP-AMPARs at hundreds of micromolar concentrations (CP-AMPARs): minimal inhibitory effect

CNC1(c2ccccc2Cl)CCCCC1=O (stereo not drawn) [ketamine]
Inhibition of CP-AMPARs in the concentration range where they inhibit NMDARs (CP-AMPARs): do not show significant inhibition
Inhibitory effect on CP-AMPARs at hundreds of micromolar concentrations (CP-AMPARs): minimal inhibitory effect

CC12CC3CC(C)(C1)CC(N)(C3)C2 [memantine, Memantine]
Effect on peak and steady-state currents of GluA2(Q)/γ2 (GluA2(Q)/γ2; 500 µM memantine): inhibited
IC50 (GluA2(Q)/γ2; IC50 for memantine inhibition of GluA2(Q)/γ2, HEK-293 cells, steady-state current, −60 mV): 49.3 µM and 49 µM
Effect on steady-state currents of GluA2(Q) with CTZ [1]: showed inhibition of the steady-state currents
Inhibition of whole-cell currents of GluA2(Q) in isolation (GluA2(Q)): did not show any significant inhibition
IC50 (GluA1/γ2): 15 ± 2 µM
IC50 (GluA1-GluA2(R)/γ2): 697 ± 149 µM
Inhibitory effect on GluA2(R)/γ2 at 500 µM (GluA2(R)/γ2; 500 µM memantine): only a minor inhibitory effect
Inhibition of GluA2(R)/γ2 currents at saturating concentrations (GluA2(R)/γ2; saturating concentrations of memantine): only partial inhibition
IC50 (GluA1/γ8): 10 ± 2 µM
Effect on peak and steady-state currents of GluA2(Q)/γ8 (GluA2(Q)/γ8): inhibited

GluA2(Q) subunit of GluA2-γ2EM (from UniProt P19491-2 22-883) (receptor)
stoichiometry N [2]: 4
